Consider 1 molecule from ChEMBL document CHEMBL4339251, “Prenylated Bibenzyls from the Chinese Liverwort Radula constricta and Their Mitochondria-Derived Paraptotic Cytotoxic Activities” (J Nat Prod, 2019).

By IC50 is commonly meant the point on the concentration scale where inhibition reaches its midpoint.

The structures appear in SMILES notation. Calls of active or inactive are those of the source. No cut-off for these calls is given here.

Test [1] deals with A549. In words: Induction of mitochondria-derived paraptosis in human A549 cells assessed as reduction in intensity of mitochondria fluorescence up to 24 hrs by Mito-Tracker staining based fluorescence microscopy. Format: functional, cell-based. The essentials:
(§1)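 Mitochondrial fluorescence. After treatment for the indicated times, cells were stained with Mito-Tracker Red (100 nM) and 10 000 cells per sample were analysed by flow cytometry. Cells with decreased red fluorescence were gated as "pale" cells.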

Test [2] concerns A549. Description: Cytotoxicity in human A549 cells assessed as reduction in cell viability at 5 uM incubated for 24 hrs in presence of pan-caspase inhibitor Z-VAD-FMK by MTT assay. It is filed as functional, cell-based. (In general: Formazan colour is commonly taken as a measure of viable cells.)
The test system of test [3] is A549. In words: Induction of cytoplasmic vacuolization in human A549 cells at 10 uM treated for 3 hrs after pre-treatment with pan-caspase inhibitor Z-VAD-FMK for 1 hr by optical microscopy. It is filed as functional, cell-based. The gist of the method: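 Caspase-inhibitor morphology. Cells were treated with DMSO, 20 μM Z-VAD-FMK, 10 μM compound, or the combinations for 3 h, then imaged by optical microscopy.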

Test [4] deals with NCI-H1299. In words: Induction of apoptosis in human NCI-H1299 cells assessed as early apoptotic cells at 10 uM by annexinV-FITC and propidium iodide staining based flow cytometric analysis (reference value: 1.26%). Format: functional. In general terms: A flow cytometer gives signals particle by particle.
For test [5], the system named is A549. Description: Induction of mitochondria-derived paraptosis in human A549 cells assessed as induction of HMGB1 translocation from nucleus to cytoplasm at 10 uM incubated for 24 hrs by immunofluorescence staining. Format: functional, cell-based. The essentials:
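HMGB1 immunofluorescence. Cells were treated at 10 μM for 24 h, fixed in 4% paraformaldehyde for 30 min, permeabilised with 0.3% Triton X-100 for 15 min and blocked with 5% BSA for 30 min. Anti-HMGB1 was applied at 4 °C overnight and the secondary antibody at 37 °C for 1 h. Nuclei were counterstained with DAPI and cells imaged by confocal microscopy.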

In test [6] the test system is A549. In words: Induction of mitochondria-derived paraptosis in human A549 cells assessed as formation of fusion among swollen mitochondria after 6 to 24 hrs by Mito-Tracker staining based fluorescence microscopy. Format: functional, cell-based. The gist of the method:
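Live-cell imaging. Treated cells on coverslips were stained with Mito-Tracker Red (100 nM) at 37 °C for 30 min, washed three times with PBS and stained with Hoechst 33342 (10 μg/mL) for 15 min. Images were taken by confocal or fluorescence microscopy at the indicated times.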

Test [7] relates to NCI-H1299. Description: Induction of mitochondria-derived paraptosis in human NCI-H1299 cells assessed as reduction in intensity of mitochondria fluorescence up to 24 hrs by Mito-Tracker staining based fluorescence microscopy. It is filed as functional, cell-based. The gist of the method:
as §1

The subject of test [8] is NCI-H1299. Description: Induction of apoptosis in human NCI-H1299 cells assessed as early apoptotic cells at 20 uM by annexinV-FITC and propidium iodide staining based flow cytometric analysis (reference value: 1.26%). Format: functional.
For test [9], the system named is A549. Description: Induction of apoptosis in human A549 cells assessed as early apoptotic cells at 20 uM by annexinV-FITC and propidium iodide staining based flow cytometric analysis (reference value: 1.47%). It is filed as functional.
Test [10] relates to A549. Description: Induction of apoptosis in human A549 cells assessed as necrotic cells at 20 uM by annexinV-FITC and propidium iodide staining based flow cytometric analysis (reference value: 1.44%). It is filed as functional.
Test [11] deals with A549. Description: Induction of ROS generation in human A549 cells after 1 hr by DCFH-DA staining based flow cytometry relative to untreated control. It is filed as functional. The essentials:
(§2)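 ROS by flow cytometry. Cells were exposed for the indicated times, then stained with DCFH-DA (10 μM). DCF mean fluorescence intensity was compared with untreated control. Mean ± SD, n = 3.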

Test [12] deals with A549. Description: Induction of mitochondria dysfunction in human A549 cells assessed as mitochondrial membrane potential incubated for 1 hr by JC-1 dye based flow cytometry relative to 0 hrs control. It is filed as functional. The essentials:
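Membrane potential. After treatment for the indicated times, ΔΨm was measured by JC-1 (5 μg/mL) staining and flow cytometry, relative to the 0 h control. Mean ± SD, n = 3.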

In test [13] the test system is A549. In words: Induction of ROS generation in human A549 cells by DCFH-DA staining based flow cytometry. Format: functional, cell-based. To be noted: TDE = time-dependent effect. The gist of the method: as §2
The next test relates to HepG2. In words: Cytotoxicity in human HepG2 cells assessed as reduction in cell viability incubated for 48 hrs by MTT assay. Format: functional, cell-based. The settings on record: HepG2, 48 h. The gist of the method: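 MTT viability. Cells were seeded in 96-well plates overnight and exposed to a range of concentrations. MTT (5 mg/mL) was added for 4 h, formazan was dissolved in DMSO and absorbance read at 570 nm. Three independent experiments.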

Test [14] concerns A549. Description: Induction of apoptosis in human A549 cells assessed as induction of PARP cleavage at 2.5 to 10 uM incubated for 24 hrs by Western blot analysis. It is filed as functional, cell-based. The essentials: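 Western blot. Cells were cultured overnight in six-well plates, then exposed to various concentrations for 24 h before immunoblotting.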

For `COC(=O)c1c(CCc2ccccc2)cc(O)c(CC=C(C)C)c1O`, the result in the test with A549 [1], in the test on A549 [2], in the test with A549 [3], with A549 [5], in the test with A549 [6] and in the test with NCI-H1299 [7] was Active. The Activity was 0.57% in the test with NCI-H1299 [4]; 1.11% with NCI-H1299 [8]; 2.44% in the test on A549 [9]; 1.73% in the test with A549 [10]; 50% with A549 [12]; “Tde” with A549 [13]. In addition, the “fold change (FC)” value in the test with A549 [11] is given as 20. Besides, the IC50 in the test with HepG2 came to 6.3 µM. Moreover, the result with A549 [14] was inactive.
